Values after ≈ are worked out from the molar mass of the structure shown.
Legend:
[1] = system: Staphylococcus aureus; assay: Antibacterial activity against Telithromycin resistant Staphylococcus aureus isolate KT11 carrying rplD and rplV mutant genes; assay type: functional
In short: (§1)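 MICs determined in Luria-Bertani medium at 37°C. Resistant mutants of S. aureus RN4220 came from spreading 0.3 ml of an overnight brain heart infusion broth culture onto Luria-Bertani plates containing 1 μg/ml telithromycin. These plates were incubated at 37°C for 1 week.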

[2] = system: Staphylococcus aureus; assay: Antibacterial activity against Telithromycin resistant Staphylococcus aureus isolate KT02 carrying rplB-derived insertion of L22 ribosomal protein
[3] = system: Staphylococcus aureus; assay: Antibacterial activity against Telithromycin resistant Staphylococcus aureus isolate KT01 carrying rplB-derived insertion of L22 ribosomal protein
[4] = system: Staphylococcus aureus; assay: Antibacterial activity against Telithromycin resistant Staphylococcus aureus isolate KT06 carrying duplication in the carboxy-terminal region of L22 ribosomal protein; assay type: functional; in short: as §1
[5] = system: Staphylococcus aureus; assay: Antibacterial activity against Telithromycin resistant Staphylococcus aureus isolate KT04 carrying duplication in the carboxy-terminal region of L22 ribosomal protein; assay type: functional; in short: as §1
[6] = system: Staphylococcus aureus; assay: Antibacterial activity against Telithromycin resistant Staphylococcus aureus isolate KT05 carrying rplD and rplV mutant genes; assay type: functional; in short: as §1
[7] = system: Staphylococcus aureus; assay: Antibacterial activity against Telithromycin resistant Staphylococcus aureus RN4220 carrying rplD and rplV genes; assay type: functional; in short: as §1
[8] = system: Staphylococcus aureus; assay: Antibacterial activity against Telithromycin resistant Staphylococcus aureus isolate KT09 carrying rplD and rplV mutant genes; assay type: functional; in short: as §1
[9] = system: Staphylococcus aureus; assay: Antibacterial activity against Telithromycin resistant Staphylococcus aureus isolate KT10 carrying rplD and rplV mutant genes; assay type: functional; in short: as §1

Compound `CC[C@H]1OC(=O)[C@H](C)C(=O)[C@H](C)[C@@H](O[C@@H]2O[C@H](C)C[C@H](N(C)C)[C@H]2O)[C@](C)(OC)C[C@@H](C)C(=O)[C@H](C)[C@H]2N(CCCCn3cnc(-c4cccnc4)c3)C(=O)O[C@]12C` [TELITHROMYCIN] has an MIC [1] of 8 µg/mL (≈ 9.85 µM), an MIC [2] of 8 µg/mL (≈ 9.85 µM) and an MIC [3] of 16 µg/mL (≈ 19.7 µM). It also gave an MIC [4] of 4 µg/mL (≈ 4.93 µM), an MIC [5] of 16 µg/mL (≈ 19.7 µM) and an MIC [6] of 16 µg/mL (≈ 19.7 µM). For the same compound, the MIC [7] was 0.03 µg/mL (≈ 0.0369 µM), the MIC [8] was 2 µg/mL (≈ 2.46 µM) and the MIC [9] was 4 µg/mL (≈ 4.93 µM).

With `CC[C@H]1OC(=O)[C@H](C)[C@@H](O[C@H]2C[C@@](C)(OC)[C@@H](O)[C@H](C)O2)[C@H](C)[C@@H](O[C@@H]2O[C@H](C)C[C@H](N(C)C)[C@H]2O)[C@](C)(O)C[C@@H](C)C(=O)[C@H](C)[C@@H](O)[C@]1(C)O` [ERYTHROMYCIN] the MIC [1] was 16 µg/mL (≈ 21.8 µM), the MIC [2] was 32 µg/mL (≈ 43.6 µM) and the MIC [3] was 32 µg/mL (≈ 43.6 µM). The MIC [4] was 16 µg/mL (≈ 21.8 µM), the MIC [5] was 32 µg/mL (≈ 43.6 µM) and the MIC [6] was 32 µg/mL (≈ 43.6 µM). The MIC [7] was 0.12 µg/mL (≈ 0.164 µM), the MIC [8] was 8 µg/mL (≈ 10.9 µM) and the MIC [9] was 4 µg/mL (≈ 5.45 µM).

— ChEMBL document CHEMBL1255279, “Selection for high-level telithromycin resistance in Staphylococcus aureus yields mutants resulting from an rplB-to-rplV gene conversion-like event” (2008)
